{"source": "paper PMC7114156", "about": "(Antiviral Research, 2009)", "key": {"[1]": {"system": "adenovirus type 5", "assay": "Adenovirus assay: adenovirus-5 replication in HFF cells, viral DNA by qPCR", "assay_type": "cell-based", "settings": "read-out: EC50, adenovirus replication; data not shown"}, "[2]": {"system": "IM9 cells", "assay": "Growth of IM9 cell line", "assay_type": "cell-based, human", "settings": "read-out: EC50, growth of IM9 cells; data not shown"}, "[3]": {"system": "MT4 cells", "assay": "Growth of MT4 cell line", "assay_type": "cell-based, human", "settings": "read-out: EC50, growth of MT4 cells; data not shown"}, "[4]": {"system": "episomal HPV-16 DNA", "assay": "Hybrid capture assay for HPV16 DNA in W12-20850 cells", "assay_type": "cell-based", "settings": "read-out: EC50, reduction of HPV DNA; W12 cells; data not shown", "how_it_was_run": "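W12-20850 cells seeded at 7.5 × 10^3/well onto compound (100 to 0.001 μM), 4 days at 37 °C, 5% CO2. MTS growth read, then same cells lysed in 0.2N NaOH/1% Igepal. Episomal HPV-16 DNA measured by hybrid capture: 90 °C 6.5 min, 42 °C overnight, anti-digoxigenin HRP, chemiluminescence. HPV DNA/MTS ratio expressed as % of untreated control. Fit to modified Hill equation.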"}, "[5]": {"system": "W12-20850 cells", "assay": "Growth of W12-20850 cells, MTS", "assay_type": "cell-based, human", "settings": "read-out: EC50, inhibition of growth of W12 cells; data not shown", "how_it_was_run": "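For the time course, test compound was added at time zero to cells growing in 96-well plates. Growth was followed as rate of MTS reduction over 3 days from day zero, with untreated controls alongside.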"}, "[6]": {"system": "IM9 cells", "assay": "Apoptosis assay", "assay_type": "cell-based, human", "settings": "IM9, 20 h exposure", "how_it_was_run": "(§1)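 Apoptosis read as cytoplasmic histone-associated DNA fragments with a Cell Death Detection ELISA kit. Exposure was 20 h for IM9 and MT4 and 40 h for W12 and U937. A405 was read kinetically at 30 °C, and the rate per hour came from linear regression of the linear portion. A Fas-activating antibody was the positive control.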"}, "[7]": {"system": "MT4 cells", "assay": "Apoptosis assay", "assay_type": "cell-based, human", "settings": "MT4, 20 h exposure", "how_it_was_run": "as §1"}, "[8]": {"system": "W12 cells", "assay": "Apoptosis assay", "assay_type": "cell-based, human", "settings": "W12, 40 h exposure", "how_it_was_run": "as §1"}, "[9]": {"system": "U937 cells", "assay": "Apoptosis assay", "assay_type": "cell-based, human", "settings": "U937, 40 h exposure", "how_it_was_run": "as §1"}}}
{"smiles": "O=C(N[C@H]1CCCc2c1[nH]c1ccc(Cl)cc21)c1ccccn1", "note": "[GSK984]", "values": [{"measurement": "EC50", "setting": "[1]", "result": "> 10", "unit": "µM"}, {"measurement": "EC50", "setting": "[2]", "result": 13, "unit": "µM"}, {"measurement": "EC50", "setting": "[3]", "result": 35, "unit": "µM"}, {"measurement": "EC50", "setting": "[4]", "result": "6.9 ± 0.68", "unit": "µM"}, {"measurement": "EC50", "setting": "[5]", "result": "17 ± 3.6", "unit": "µM"}, {"measurement": "Apoptosis", "setting": "[6]", "result": "did not induce apoptosis"}, {"measurement": "Apoptosis", "setting": "[7]", "result": "did not induce apoptosis"}, {"measurement": "Apoptosis", "setting": "[8]", "result": "did not induce apoptosis"}, {"measurement": "Apoptosis", "setting": "[9]", "result": "did not induce apoptosis"}]}
